Reference: ChEMBL document CHEMBL4689842, “EUbOPEN Chemogenomics Library wave 1” (2021)

Test system: U2OS
Assay: Multiplex assay against U2OS
Assay type: toxicity, cell-based
Settings: human
Summary of the method: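 On a CQ1 microscope at 37°C and 5% CO2, live cells were imaged after compound addition. They had been stained at seeding with Hoechst33342, BioTracker Green Microtubule Cytoskeleton Dye, MitoTracker Red and Annexin V Alexa Fluor 680. CellPathfinder machine-learning gating assigned cells to Hoechst high-intensity objects or normal cells, normal cells to healthy, pyknosed or fragmented nuclei, and pyknosed cells to mitotic or apoptotic. Tubulin, mitochondrial-mass and membrane-permeability phenotypes are per cents of healthy-nucleus cells.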

[1] = 12 h, 1 µM, compound concentration 1 uM, replicate 1
[2] = 12 h, 1 µM, compound concentration 1 uM, replicate 2
[3] = 12 h, 10 µM, compound concentration 10 uM, replicate 1
[4] = 12 h, 10 µM, compound concentration 10 uM, replicate 2
[5] = 24 h, 1 µM, compound concentration 1 uM, replicate 1
[6] = 24 h, 1 µM, compound concentration 1 uM, replicate 2
[7] = 24 h, 10 µM, compound concentration 10 uM, replicate 1
[8] = 24 h, 10 µM, compound concentration 10 uM, replicate 2
[9] = 48 h, 1 µM, compound concentration 1 uM, replicate 1
[10] = 48 h, 1 µM, compound concentration 1 uM, replicate 2
[11] = 48 h, 10 µM, compound concentration 10 uM, replicate 1
[12] = 48 h, 10 µM, compound concentration 10 uM, replicate 2

SMILES: CCc1cccc(CC)c1NC(=O)c1nn(C)c2c1CCc1cnc(Nc3ccc(C(=O)NC4CCN(C)CC4)cc3OC(F)(F)F)nc1-2
- Population Apoptotic (%) [1]: 34%
- Population Fragmented Nuclei (%) [1]: 18%
- Population Healthy Nuclei (%) [1]: 60%
- Population Hoechst High Intensity Objects (%) [1]: 9%
- Population Membrane Permeable-Phenotype (%) [1]: 3%
- Population Mitochondria Different-Phenotype (%) [1]: 22%
- Population Mitotic Cells (%) [1]: 65%
- Population Normal (%) [1]: 90%
- Population Pyknosed Nuclei (%) [1]: 20%
- Population Tubulin-Different-Phenotype (%) [1]: 12%
- Total Cell Count [1]: 191
- Population Apoptotic (%) [2]: 40%
- Population Fragmented Nuclei (%) [2]: 1%
- Population Healthy Nuclei (%) [2]: 83%
- Population Hoechst High Intensity Objects (%) [2]: 13%
- Population Membrane Permeable-Phenotype (%) [2]: 5%
- Population Mitochondria Different-Phenotype (%) [2]: 14%
- Population Mitotic Cells (%) [2]: 60%
- Population Normal (%) [2]: 86%
- Population Pyknosed Nuclei (%) [2]: 15%
- Population Tubulin-Different-Phenotype (%) [2]: 18%
- Total Cell Count [2]: 51
- Population Apoptotic (%) [3]: 50%
- Population Fragmented Nuclei (%) [3]: 18%
- Population Healthy Nuclei (%) [3]: 54%
- Population Hoechst High Intensity Objects (%) [3]: 5%
- Population Membrane Permeable-Phenotype (%) [3]: 34%
- Population Mitochondria Different-Phenotype (%) [3]: 97%
- Population Mitotic Cells (%) [3]: 50%
- Population Normal (%) [3]: 94%
- Population Pyknosed Nuclei (%) [3]: 26%
- Population Tubulin-Different-Phenotype (%) [3]: 99%
- Total Cell Count [3]: 156
- Population Apoptotic (%) [4]: 46%
- Population Fragmented Nuclei (%) [4]: 12%
- Population Healthy Nuclei (%) [4]: 70%
- Population Membrane Permeable-Phenotype (%) [4]: 15%
- Population Mitochondria Different-Phenotype (%) [4]: 98%
- Population Mitotic Cells (%) [4]: 53%
- Population Pyknosed Nuclei (%) [4]: 17%
- Population Tubulin-Different-Phenotype (%) [4]: 86%
- Total Cell Count [4]: 75
- Population Apoptotic (%) [5]: 44%
- Population Fragmented Nuclei (%) [5]: 15%
- Population Healthy Nuclei (%) [5]: 64%
- Population Hoechst High Intensity Objects (%) [5]: 7%
- Population Membrane Permeable-Phenotype (%) [5]: 3%
- Population Mitochondria Different-Phenotype (%) [5]: 18%
- Population Mitotic Cells (%) [5]: 55%
- Population Normal (%) [5]: 92%
- Population Pyknosed Nuclei (%) [5]: 20%
- Population Tubulin-Different-Phenotype (%) [5]: 11%
- Total Cell Count [5]: 190
- Population Apoptotic (%) [6]: 37%
- Population Fragmented Nuclei (%) [6]: 7%
- Population Healthy Nuclei (%) [6]: 81%
- Population Hoechst High Intensity Objects (%) [6]: 10%
- Population Membrane Permeable-Phenotype (%) [6]: 5%
- Population Mitochondria Different-Phenotype (%) [6]: 12%
- Population Mitotic Cells (%) [6]: 62%
- Population Normal (%) [6]: 89%
- Population Pyknosed Nuclei (%) [6]: 11%
- Population Tubulin-Different-Phenotype (%) [6]: 19%
- Total Cell Count [6]: 53
- Population Apoptotic (%) [7]: 56%
- Population Fragmented Nuclei (%) [7]: 20%
- Population Healthy Nuclei (%) [7]: 48%
- Population Hoechst High Intensity Objects (%) [7]: 5%
- Population Membrane Permeable-Phenotype (%) [7]: 40%
- Population Mitochondria Different-Phenotype (%) [7]: 100%
- Population Mitotic Cells (%) [7]: 43%
- Population Normal (%) [7]: 94%
- Population Pyknosed Nuclei (%) [7]: 30%
- Population Tubulin-Different-Phenotype (%) [7]: 97%
- Total Cell Count [7]: 156
- Population Apoptotic (%) [8]: 50%
- Population Fragmented Nuclei (%) [8]: 15%
- Population Healthy Nuclei (%) [8]: 63%
- Population Hoechst High Intensity Objects (%) [8]: 2%
- Population Membrane Permeable-Phenotype (%) [8]: 26%
- Population Mitochondria Different-Phenotype (%) [8]: 91%
- Population Mitotic Cells (%) [8]: 50%
- Population Normal (%) [8]: 97%
- Population Pyknosed Nuclei (%) [8]: 20%
- Population Tubulin-Different-Phenotype (%) [8]: 73%
- Total Cell Count [8]: 77
- Population Apoptotic (%) [9]: 46%
- Population Fragmented Nuclei (%) [9]: 19%
- Population Healthy Nuclei (%) [9]: 54%
- Population Hoechst High Intensity Objects (%) [9]: 9%
- Population Membrane Permeable-Phenotype (%) [9]: 5%
- Population Mitochondria Different-Phenotype (%) [9]: 18%
- Population Mitotic Cells (%) [9]: 53%
- Population Normal (%) [9]: 90%
- Population Pyknosed Nuclei (%) [9]: 25%
- Population Tubulin-Different-Phenotype (%) [9]: 17%
- Total Cell Count [9]: 179
- Population Apoptotic (%) [10]: 9%
- Population Fragmented Nuclei (%) [10]: 16%
- Population Healthy Nuclei (%) [10]: 72%
- Population Hoechst High Intensity Objects (%) [10]: 4%
- Population Membrane Permeable-Phenotype (%) [10]: 7%
- Population Mitochondria Different-Phenotype (%) [10]: 19%
- Population Mitotic Cells (%) [10]: 90%
- Population Normal (%) [10]: 95%
- Population Pyknosed Nuclei (%) [10]: 11%
- Population Tubulin-Different-Phenotype (%) [10]: 23%
- Total Cell Count [10]: 49
- Population Apoptotic (%) [11]: 57%
- Population Fragmented Nuclei (%) [11]: 27%
- Population Healthy Nuclei (%) [11]: 34%
- Population Hoechst High Intensity Objects (%) [11]: 5%
- Population Membrane Permeable-Phenotype (%) [11]: 57%
- Population Mitochondria Different-Phenotype (%) [11]: 95%
- Population Mitotic Cells (%) [11]: 42%
- Population Normal (%) [11]: 94%
- Population Pyknosed Nuclei (%) [11]: 38%
- Population Tubulin-Different-Phenotype (%) [11]: 98%
- Total Cell Count [11]: 188
- Population Apoptotic (%) [12]: 44%
- Population Fragmented Nuclei (%) [12]: 11%
- Population Healthy Nuclei (%) [12]: 51%
- Population Membrane Permeable-Phenotype (%) [12]: 35%
- Population Mitochondria Different-Phenotype (%) [12]: 86%
- Population Mitotic Cells (%) [12]: 55%
- Population Pyknosed Nuclei (%) [12]: 37%
- Population Tubulin-Different-Phenotype (%) [12]: 64%
- Total Cell Count [12]: 97
